Consider ten compounds from ChEMBL document CHEMBL1629486, “Antimicrobial, antitumor and 5α-reductase inhibitor activities of some hydrazonoyl substituted pyrimidinones” (Eur J Med Chem, 2010).

Series [1] deals with Escherichia coli. Kind of series: Antimicrobial activity against Escherichia coli at 1 to 5 ug/ml by agar well diffusion method. The format is functional. In short, it runs like this: (§1)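 Agar well diffusion against bacteria and fungi. Inhibition zone is scored beyond the control: ++ 0.6–1.0 cm, + 0.1–0.5 cm, 0 no inhibition.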
In general terms: In agar diffusion tests the substance spreads into inoculated agar from a disc or well.

The test system of series [2] is Pseudomonas aeruginosa. Kind of series: Antimicrobial activity against Pseudomonas aeruginosa at 1 to 5 ug/ml by agar well diffusion method. The class given is functional. A digest of the protocol: as §1
For series [3], the system named is Aspergillus fumigatus. Kind of series: Antimicrobial activity against Aspergillus fumigatus at 1 to 5 ug/ml by agar well diffusion method. The class given is functional. In short, it runs like this:
as §1

In series [4] the test system is Penicillium italicum. Kind of series: Antimicrobial activity against Penicillium italicum at 1 to 5 ug/ml by agar well diffusion method. The format is functional. A digest of the protocol: as §1
Series [5] concerns Syncephalastrum racemosum. Kind of series: Antimicrobial activity against Syncephalastrum racemosum at 1 to 5 ug/ml by agar well diffusion method. The format is functional. A digest of the protocol:
as §1

For series [6], the system named is Bacillus subtilis. Kind of series: Antimicrobial activity against Bacillus subtilis at 1 to 5 ug/ml by agar well diffusion method. The class given is functional. In short, it runs like this:
as §1

Series [7] deals with Candida albicans. Kind of series: Antimicrobial activity against Candida albicans at 1 to 5 ug/ml by agar well diffusion method. The format is functional. A digest of the protocol: as §1
The subject of series [8] is Staphylococcus aureus. Kind of series: Antimicrobial activity against Staphylococcus aureus at 1 to 5 ug/ml by agar well diffusion method. The format is functional. In short, it runs like this:
as §1

The subject of series [9] is Rattus norvegicus. Kind of series: Effect on circulating testosterone and dihydrotestosterone level in sc dosed Sprague-Dawley rat by radioimmunoassay relative to anastrozole. The class given is functional. A digest of the protocol: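 Serum testosterone and DHT were measured by RIA in ether extracts of serum (0.5 mL serum, 2 mL diethyl ether, 60 s shaking), without chromatography, in rats dosed at several levels. Relative potency is the ED50 of anastrozole divided by the ED50 of the test agent, where ED50 is the dose giving 50% of the pharmacological response.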

Series [10] relates to Rattus norvegicus. Kind of series: Effect on circulating testosterone and dihydrotestosterone level in sc dosed Sprague-Dawley rat by radioimmunoassay. The format is functional. In short, it runs like this:
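Rats were given a range of doses of the 5α-reductase inhibitors. Serum testosterone and DHT were measured by radioimmunoassay with specific antisera, without prior chromatography. Serum (0.5 mL) was extracted with 2 mL peroxide-free diethyl ether by shaking for 60 s. Levels were compared with vehicle-treated controls, and ED50 was derived.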

The species entered for series [11] is Rattus norvegicus. Kind of series: Acute toxicity in albino rat. The class given is organism-based. The conditions noted are these: in vivo. In short, it runs like this:
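Male albino rats received injections of increasing doses. LD50 and LD90, the doses killing 50% and 90% of the animals, were calculated by the Austen and Brocklehurst method.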

As for `COc1ccc(N/N=C(\C(=O)c2ccc(Cl)cc2)c2nc(C)cc(=O)[nH]2)cc1`, the “diameter of the inhibition zone (DIZ)” value in [1], in series [2], in [3], in [4], in series [5] and in series [6] was 0 cm each time. In addition, the “diameter of the inhibition zone (DIZ)” value in series [7] and in series [8] was 0 cm throughout.

For `Cc1cccc(N/N=C(\C(=O)c2ccc(Cl)cc2)c2nc(C)cc(=O)[nH]2)c1`, the “diameter of the inhibition zone (DIZ)” value in series [1], in series [2], in series [3], in [4], in series [5] and in series [6] was 0 cm each time. Moreover, the “diameter of the inhibition zone (DIZ)” value in series [7] and in series [8] was 0 cm each time. Further, the “Ratio ED50” value in [9] is recorded as 6.264. Besides, it took a dose of 0.000174 mg/kg to reach the 50% effect level in [10] (ED50). Moreover, the LD50 (in general, the dose at which mortality reaches 50%) in series [11] was found to be 2.555 mg/kg. Also, in series [11], the LD90 was 3.98654 mg/kg.

Take `Cc1cc(=O)[nH]c(/C(=N/Nc2ccc(Cl)cc2)C(=O)c2ccc(Cl)cc2)n1`: the “diameter of the inhibition zone (DIZ)” value in series [1], in series [2], in series [3], in [4], in series [5] and in series [6] was 0 cm each time. The “diameter of the inhibition zone (DIZ)” value in series [7] and in [8] was 0 cm in each case. The “Ratio ED50” value in series [9] was found to be 1.784. For the same compound, it took a dose of 0.000611 mg/kg to reach the 50% effect level in series [10] (ED50). This compound showed an LD50 in series [11] of 2.34537 mg/kg. In series [11], this compound displayed an LD90 of 3.12376 mg/kg.

For the compound `Cc1cc(=O)[nH]c(/C(=N/Nc2cccc(Cl)c2)C(=O)c2ccc(Cl)cc2)n1`, the “diameter of the inhibition zone (DIZ)” value in [1] came to 0.1 cm; in series [2], 0 cm; in series [3] it was 0 cm; in series [4], 0 cm; in [5], 0 cm; in [6], 0 cm. Further, the “diameter of the inhibition zone (DIZ)” value in [7] and in [8] was 0 cm in each case. Further, the “Ratio ED50” value in series [9] came out at 1.844. Also, the 50% effect level in series [10] (ED50) was put at a dose of 0.000591 mg/kg. This compound also displayed an LD50 in series [11] of 2.13345 mg/kg. The compound further displayed an LD90 in [11] of 2.98032 mg/kg.

With `Cc1cc(=O)[nH]c(/C(=N/Nc2cccc([N+](=O)[O-])c2)C(=O)c2ccc(Cl)cc2)n1`, the “diameter of the inhibition zone (DIZ)” value in series [1] is recorded as 0.1 cm; in series [2], 0 cm; in [3], 0 cm; in [4], 0 cm; in series [5], 0 cm; in series [6], 0.1 cm. For the same compound, the figures for the “diameter of the inhibition zone (DIZ)” value in series [7] and in series [8] were 0 cm and 0.6 cm, respectively. Moreover, the “Ratio ED50” value in [9] amounted to 5.798. The 50% effect level in series [10] (ED50) was put at a dose of 0.000188 mg/kg. This compound displayed an LD50 in series [11] of 2.55348 mg/kg. The LD90 in [11] was determined as 3.30012 mg/kg.

For the compound `Cc1cc(=O)[nH]c(/C(=N/Nc2ccc([N+](=O)[O-])cc2)C(=O)c2ccc(Cl)cc2)n1`, the “diameter of the inhibition zone (DIZ)” value came out at 0.1 cm in series [1]; 0 cm in series [2]; 0 cm in [3]; 0 cm in series [4]; 0 cm in series [5]; 0 cm in [6]. Besides, the “diameter of the inhibition zone (DIZ)” value in series [7] stood at 0 cm; in series [8], 0.6 cm. The “Ratio ED50” value in series [9] is 2.28. The median effective dose (ED50) (as a rule, the midpoint of the dose-response relation) in series [10] was 0.000478 mg/kg. The median lethal dose (LD50) in series [11] is 2.34523 mg/kg. For the same compound, in [11], the LD90 was determined as 3.29098 mg/kg.

In the case of `CCOC(=O)c1ccc(N/N=C(\C(=O)c2ccc(Cl)cc2)c2nc(C)cc(=O)[nH]2)cc1`, the “diameter of the inhibition zone (DIZ)” value in [1], in series [2], in series [3], in series [4], in [5] and in series [6] was 0 cm throughout. Besides, the “diameter of the inhibition zone (DIZ)” value in series [7] and in [8] was 0 cm throughout. Besides, the “Ratio ED50” value in [9] stood at 5.505. The ED50 in [10] was 0.000198 mg/kg. Moreover, the LD50 in series [11] turned out to be 2.34133 mg/kg. The same compound had an LD90 in series [11] of 3.21717 mg/kg.

Take `CC(C)(C#N)c1cc(Cn2cncn2)cc(C(C)(C)C#N)c1` [ANASTROZOLE]: the “Ratio ED50” value in series [9] was determined as 1.

Regarding `O=C(N[C@H](CO)[C@H](O)c1ccc([N+](=O)[O-])cc1)C(Cl)Cl` [CHLORAMPHENICOL], the “diameter of the inhibition zone (DIZ)” value in series [1] was determined as 0.6 cm; in [2], 1.1 cm; in series [6] it was 1.1 cm; in [8], 0.6 cm.

For the compound `CN(C/C=C/C#CC(C)(C)C)Cc1cccc2ccccc12` [TERBINAFINE], the “diameter of the inhibition zone (DIZ)” value in [3] worked out at 1.1 cm; in [4] it was 1.1 cm; in series [5], 1.1 cm; in [7], 0.6 cm.
